Experimental findings from ChEMBL document CHEMBL3785060, “Nitric Oxide Inhibitory Activity and Absolute Configurations of Arylalkenyl α,β-Unsaturated δ/γ-Lactones from Cryptocarya concinna” (J Nat Prod, 2016) are described below.

One data set concerns RAW264.7. Put plainly: Antiinflammatory activity in mouse RAW264.7 cells assessed as inhibition of LPS-induced nitric oxide production after 18 hrs by Griess assay. It counts as functional, cell-based. The note with it: RAW264.7, 18 h. The essentials:
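LPS-stimulated RAW 264.7 macrophages. Cell viability was first checked by MTT at concentrations up to 100 μM, so that NO inhibition could be separated from cytotoxicity. N-monomethyl-L-arginine served as positive control. Each experiment was run in triplicate. IC50 is given as mean ± SD of three independent experiments.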

Data set [1] in a line: Cytotoxicity against mouse RAW264.7 cells assessed as cell survival up to 100 uM by MTT assay. It is filed as cell-based. The note with it: read-out: Survival. Put shortly: (§1)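 RAW 264.7 macrophages were screened by MTT before the LPS-induced NO assay to rule out cytotoxicity. Concentrations went up to 100 μM, including 50 μM, and the read-out was percent cell survival. All experiments were run in triplicate.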
In general terms: Formazan colour is commonly taken as a measure of viable cells.

A short description of data set [2]: Cytotoxicity against mouse RAW264.7 cells assessed as cell survival at 50 uM by MTT assay. It is filed as cell-based. The note with it: read-out: Survival. Put shortly:
as §1

The term IC50 denotes the concentration needed to halve the response being measured. Consider `O=C1C=CC[C@H](C[C@@H]2C[C@H](O)C[C@H](/C=C/c3ccccc3)O2)O1`, for which, in the data set on RAW264.7, the IC50 worked out at 4.2 µM. The viability in data set [1] was more than 90%.
In the case of `CC(=O)O[C@H](C[C@@H](O)C[C@H](O)/C=C/c1ccccc1)C[C@@H]1OC(=O)C=C[C@@H]1O`, the half-inhibitory concentration (IC50) with RAW264.7 is 27.6 µM. Further, the viability in data set [1] was more than 90%.
Regarding `CC(=O)O[C@@H](C/C=C1/C=CC(=O)O1)C[C@@H](O)C[C@H](O)/C=C/c1ccccc1`, the half-maximal inhibitory concentration (IC50) in the data set with RAW264.7 came to 3.4 µM. In data set [1], the viability was more than 90%.
Turning to `CC(=O)O[C@H](C[C@@H](O)C[C@H](O)/C=C/c1ccccc1)C[C@H]1CC=CC(=O)O1`, the half-maximal inhibitory concentration (IC50) with RAW264.7 was more than 50 µM. Moreover, in data set [1], the viability was more than 90%.
For `CC(=O)O[C@H](C[C@@H](O)C/C=C1/C=CC(=O)O1)C[C@H](O)/C=C/c1ccccc1` the same measures were 7.5 µM and more than 90%.
Turning to `O=C1C=CC[C@H](C[C@H](O)C[C@@H](O)C[C@H](O)/C=C/c2ccccc2)O1`, the concentration for half-maximal inhibition (IC50) in the data set on RAW264.7 was determined as 3.2 µM. Also, the viability in data set [1] was more than 90%.
For the compound `CC(=O)O[C@H](C[C@@H](O)C[C@@H]1OC(=O)C=C[C@@H]1O)C[C@H](O)/C=C/c1ccccc1`, in data set [2], the viability at 50 µM is less than 15%.
As for `CC(=O)O[C@H](C[C@@H](O)C[C@H]1CC=CC(=O)O1)C[C@H](O)/C=C/c1ccccc1`, in the data set on RAW264.7, the half-maximal inhibitory concentration (IC50) was more than 50 µM.
Regarding `O=C1C=C[C@H](O)[C@H](C[C@H](O)C[C@@H](O)C[C@H](O)/C=C/c2ccccc2)O1`, in the data set on RAW264.7, the IC50 came to 13.8 µM. For the same compound, in data set [1], the viability was more than 90%.
As to `CC(=O)O[C@H](C[C@H](C[C@H](O)/C=C/c1ccccc1)OC(C)=O)C[C@H]1CC=CC(=O)O1`, the IC50 in the data set with RAW264.7 was more than 50 µM.
As to `CNC(=N)NCCC[C@H](N)C(=O)O` [TILARGININE], the half-maximal inhibitory concentration (IC50) with RAW264.7 worked out at 45 µM.
